Assay [1] in a line: Displacement of [3H]Ro-151788 from benzodiazepine binding site of GABAA alpha1 S204C beta2gamma2 receptor mutant expressed in HEK293T cells. The format is cell-based. The note with it: hek-293t.
Assay [2] is described as follows: Displacement of [3H]Ro-151788 from benzodiazepine binding site of GABAA alpha1 A160C beta2gamma2 receptor mutant expressed in HEK293T cells. It is filed as cell-based. The note with it: hek-293t.
Assay [3] can be described thus: Displacement of [3H]Ro-151788 from benzodiazepine binding site of GABAA alpha-1-beta-2-gamma-2 T126C receptor mutant expressed in HEK293T cells. To be noted: hek-293t. The format is cell-based.
Assay [4] can be described thus: Displacement of [3H]Ro-151788 from benzodiazepine binding site of GABAA alpha-1-beta-2-gamma-2 A79C receptor mutant expressed in HEK293T cells. It is filed as cell-based. The note with it: hek-293t. In general terms: Loss of bound radioactivity is the signal in a displacement assay; it reports binding, not function.
The nature of assay [5]: Displacement of [3H]Ro-151788 from benzodiazepine binding site of GABAA alpha1 V202C beta2gamma2 receptor mutant expressed in HEK293T cells. The format is cell-based. To be noted: hek-293t.
The nature of assay [6]: Displacement of [3H]Ro15-1788 from benzodiazepine binding site of GABAA alpha-1 V211C beta2gamma2 receptor mutant expressed in HEK293T cells. To be noted: hek-293t. The format is cell-based. A digest of the protocol:
(§1)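 Cysteine mutant α1 subunit made by recombinant PCR, co-transfected with WT β2 and γ2L (equal DNA ratios, 4 μg/subunit, CaHPO4 method) into HEK293T cells; membranes harvested 48 h post-transfection. One-site competition fit; Ki by Cheng-Prusoff; three experiments in triplicate, mean ± SD.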

A short description of assay [7]: Displacement of [3H]Ro15-1788 from benzodiazepine binding site of GABAA alpha-1 T206C beta2gamma2 receptor mutant expressed in HEK293T cells. The format is cell-based. The note with it: hek-293t.
Assay [8] in a line: Displacement of [3H]Ro-151788 from benzodiazepine binding site of GABAA alpha-1-beta-2-gamma-2 R132C receptor mutant expressed in HEK293T cells. The format is cell-based. To be noted: hek-293t.
A short description of assay [9]: Displacement of [3H]Ro-151788 from benzodiazepine binding site of GABAA alpha-1-beta-2-gamma-2 […] receptor mutant expressed in HEK293T cells. It is filed as cell-based. The note with it: hek-293t.
Assay [10] in a line: Displacement of [3H]Ro-151788 from benzodiazepine binding site of GABAA alpha-1-beta-2-gamma-2 M130C receptor mutant expressed in HEK293T cells. It is filed as cell-based. To be noted: hek-293t.
A short description of assay [11]: Displacement of [3H]Ro15-1788 from benzodiazepine binding site of GABAA alpha-1 F99C beta2gamma2 receptor mutant expressed in HEK293T cells. It is filed as cell-based. To be noted: hek-293t.
Assay [12] can be described thus: Displacement of [3H]Ro15-1788 from benzodiazepine binding site of GABAA alpha-1 G157C beta2gamma2 receptor mutant expressed in HEK293T cells. The format is cell-based. To be noted: hek-293t.
In assay [13] the target is GABA A receptor alpha-3/beta-2/gamma-2 (Rattus norvegicus, UniProt P18508+P20236+P63138). The experiment in a line: Displacement of [3H]Ro-151788 from benzodiazepine binding site of GABAA alpha-3-beta-2-gamma-2 receptor expressed in HEK293T cells. The format is cell-based, HEK-293T. In a few lines: (§2)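 α2 or α3 subunits were co-transfected with β2 and γ2, all in pRK5, into HEK293T cells by CaHPO4 precipitation at 4 μg per subunit. Membranes were prepared at 48 h. IC50 came from a one-site competition fit and was converted to Ki by Cheng-Prusoff. Mean ± SD of ≥3 experiments.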

Assay [14] in a line: Displacement of [3H]Ro-151788 from benzodiazepine binding site of GABAA alpha1 S205C beta2gamma2 receptor mutant expressed in HEK293T cells. The format is cell-based. The note with it: hek-293t.
A short description of assay [15]: Displacement of [3H]Ro-151788 from benzodiazepine binding site of GABAA alpha-1-beta-2-gamma-2 D56C receptor mutant expressed in HEK293T cells. It is filed as cell-based. To be noted: hek-293t.
The nature of assay [16]: Displacement of [3H]Ro-151788 from benzodiazepine binding site of GABAA alpha-1-beta-2-gamma-2 R185C receptor mutant expressed in HEK293T cells. The format is cell-based. To be noted: hek-293t.
The nature of assay [17]: Displacement of [3H]Ro-151788 from benzodiazepine binding site of GABAA alpha-1-beta-2-gamma-2 L140C receptor mutant expressed in HEK293T cells. It is filed as cell-based. To be noted: hek-293t.
Assay [18] in a line: Displacement of [3H]Ro-151788 from benzodiazepine binding site of GABAA alpha-1-beta-2-gamma-2 T81C receptor mutant expressed in HEK293T cells. It is filed as cell-based. To be noted: hek-293t.
The target in assay [19] is GABA A receptor alpha-2/beta-2/gamma-2 (Rattus norvegicus, UniProt P18508+P23576+P63138). The experiment in a line: Displacement of [3H]Ro-151788 from benzodiazepine binding site of GABAA alpha-2-beta-2-gamma-2 receptor expressed in HEK293T cells. It is filed as cell-based, HEK-293T. A digest of the protocol:
as §2

Assay [20] can be described thus: Displacement of [3H]Ro15-1788 from benzodiazepine binding site of GABAA alpha1 T162C beta-2-gamma-2 receptor mutant expressed in HEK293T cells. It is filed as cell-based. To be noted: hek-293t. In a few lines:
as §1

A short description of assay [21]: Displacement of [3H]Ro-151788 from benzodiazepine binding site of GABAA alpha-1-beta-2-gamma-2 R194C receptor mutant expressed in HEK293T cells. To be noted: hek-293t. The format is cell-based. In a few lines: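 Transiently expressed in HEK293T (CaHPO4 transfection, equal α/β/γ DNA, 4 μg/subunit; cysteine-mutant γ2L with WT α1, β2). […] One-site competition fit for IC50; Ki by Cheng-Prusoff; mean ± SD, three experiments in triplicate; mutant/WT Ki ratio.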

A short description of assay [22]: Displacement of [3H]Ro15-1788 from benzodiazepine binding site of GABAA alpha-1 G200C beta2gamma2 receptor mutant expressed in HEK293T cells. To be noted: hek-293t. The format is cell-based.
Assay [23] is described as follows: Displacement of [3H]Ro-151788 from benzodiazepine binding site of GABAA alpha-1-beta-2-gamma-2 T142C receptor mutant expressed in HEK293T cells. It is filed as cell-based. The note with it: hek-293t.
Assay [24] deals with HEK-293T. The experiment in a line: Displacement of [3H]Ro-151788 from benzodiazepine binding site of GABAA alpha-1-beta-2-gamma-2 F77C receptor mutant expressed in HEK293T cells. The format is cell-based. A digest of the protocol: (§3)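 HEK293T cells in MEM with 10% FBS were transiently transfected by CaHPO4 precipitation with α1, β2 and γ2L subunits (WT or PCR-made, sequence-verified cysteine mutant) in pUNIV, using equal ratios at 4 μg per subunit. Membranes were harvested at 48 h. […] Ki was derived from a one-site fit using Cheng-Prusoff. Mean ± SD, three experiments in triplicate.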

The subject of assay [25] is HEK-293T. The assay is described as follows: Displacement of [3H]Ro-151788 from benzodiazepine binding site of GABAA alpha1 D97C beta2gamma2 receptor mutant expressed in HEK293T cells. It is filed as cell-based. A digest of the protocol:
as §3

In assay [26] the test system is HEK-293T. The assay is described as follows: Displacement of [3H]Ro15-1788 from benzodiazepine binding site of GABAA alpha1 Y209C beta2gamma2 receptor mutant expressed in HEK293T cells. The format is cell-based. A digest of the protocol: as §3

Activity calls are given as the source filed them. The calls are words filed in the database; no cut-off is given here.

Chain of GABA A receptor alpha-2/beta-2/gamma-2 (P18508 whole entry): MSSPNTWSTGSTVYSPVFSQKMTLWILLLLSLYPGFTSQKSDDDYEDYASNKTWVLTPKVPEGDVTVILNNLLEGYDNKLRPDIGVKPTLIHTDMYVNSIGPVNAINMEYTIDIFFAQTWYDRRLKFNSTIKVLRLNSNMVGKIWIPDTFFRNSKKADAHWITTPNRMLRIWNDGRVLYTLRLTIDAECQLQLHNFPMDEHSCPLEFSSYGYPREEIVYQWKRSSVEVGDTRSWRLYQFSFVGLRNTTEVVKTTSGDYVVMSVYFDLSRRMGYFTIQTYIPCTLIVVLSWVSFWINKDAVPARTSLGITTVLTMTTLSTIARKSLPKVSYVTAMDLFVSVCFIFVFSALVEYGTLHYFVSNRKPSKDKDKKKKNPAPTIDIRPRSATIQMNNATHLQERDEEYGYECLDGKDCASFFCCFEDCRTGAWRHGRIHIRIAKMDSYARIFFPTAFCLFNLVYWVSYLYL
Chain of GABA A receptor alpha-2/beta-2/gamma-2 (P23576 whole entry): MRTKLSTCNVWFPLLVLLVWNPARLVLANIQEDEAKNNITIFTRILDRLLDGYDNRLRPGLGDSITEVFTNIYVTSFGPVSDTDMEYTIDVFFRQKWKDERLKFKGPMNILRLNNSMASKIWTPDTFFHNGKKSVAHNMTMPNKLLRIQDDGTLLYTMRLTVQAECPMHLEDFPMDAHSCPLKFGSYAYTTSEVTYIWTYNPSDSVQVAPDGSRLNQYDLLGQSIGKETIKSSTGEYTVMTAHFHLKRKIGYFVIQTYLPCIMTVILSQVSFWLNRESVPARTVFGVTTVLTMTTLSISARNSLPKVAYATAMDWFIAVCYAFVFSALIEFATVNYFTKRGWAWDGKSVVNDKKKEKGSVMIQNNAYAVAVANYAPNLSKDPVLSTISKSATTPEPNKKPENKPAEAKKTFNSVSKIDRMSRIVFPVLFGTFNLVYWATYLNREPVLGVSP
Chain of GABA A receptor alpha-2/beta-2/gamma-2 (P63138 whole entry): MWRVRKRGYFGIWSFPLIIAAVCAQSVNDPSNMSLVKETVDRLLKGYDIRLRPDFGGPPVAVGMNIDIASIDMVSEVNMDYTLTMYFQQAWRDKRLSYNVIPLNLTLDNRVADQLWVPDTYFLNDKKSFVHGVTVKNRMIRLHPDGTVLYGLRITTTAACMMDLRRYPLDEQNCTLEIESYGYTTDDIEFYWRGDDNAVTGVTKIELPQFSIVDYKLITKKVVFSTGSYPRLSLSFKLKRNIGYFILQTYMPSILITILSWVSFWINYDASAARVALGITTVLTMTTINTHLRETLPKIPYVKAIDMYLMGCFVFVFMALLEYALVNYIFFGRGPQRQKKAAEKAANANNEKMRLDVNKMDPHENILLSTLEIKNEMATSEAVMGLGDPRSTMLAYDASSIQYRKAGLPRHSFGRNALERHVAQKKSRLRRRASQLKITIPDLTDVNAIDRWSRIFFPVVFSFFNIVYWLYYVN
Chain of GABA A receptor alpha-3/beta-2/gamma-2 (P18508 whole entry): as the sequence (P18508 whole entry) above
Chain of GABA A receptor alpha-3/beta-2/gamma-2 (P20236 whole entry): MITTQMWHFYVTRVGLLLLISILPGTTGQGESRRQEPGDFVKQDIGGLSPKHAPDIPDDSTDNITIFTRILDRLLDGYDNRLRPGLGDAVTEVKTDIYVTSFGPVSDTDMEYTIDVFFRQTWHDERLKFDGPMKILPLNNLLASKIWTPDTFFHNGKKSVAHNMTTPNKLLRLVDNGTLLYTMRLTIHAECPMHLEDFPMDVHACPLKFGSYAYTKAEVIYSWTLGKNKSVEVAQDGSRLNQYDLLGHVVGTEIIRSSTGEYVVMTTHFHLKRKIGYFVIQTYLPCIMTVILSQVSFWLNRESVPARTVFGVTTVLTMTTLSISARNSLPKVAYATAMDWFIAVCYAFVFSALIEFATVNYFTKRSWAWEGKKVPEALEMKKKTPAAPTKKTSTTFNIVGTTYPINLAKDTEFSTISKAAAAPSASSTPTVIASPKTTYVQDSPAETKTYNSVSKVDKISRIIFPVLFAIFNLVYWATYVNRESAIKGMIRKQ
Chain of GABA A receptor alpha-3/beta-2/gamma-2 (P63138 whole entry): as the sequence (P63138 whole entry) above

One may read the Ki as the dissociation constant of the complex between target and ligand, obtained from inhibition or displacement. Low readings indicate higher affinity, high ones lower affinity. In the case of `CN1CCN(C(=O)O[C@H]2c3nccnc3C(=O)N2c2ccc(Cl)cn2)CC1` [ESZOPICLONE], the Ki came to 57.9 nM in assay [1]; 60.4 nM in [2]; 71.9 nM in assay [3]; 393 nM in assay [4]; 249 nM in assay [5]; 62.4 nM in assay [6]. Moreover, the Ki in assay [7] worked out at 0.83 nM; in assay [8] it was 110 nM; in [9], 22.4 nM; in [10], 102 nM; in assay [11], 407 nM; in assay [12], 2100 nM. Moreover, the Ki in [13] stood at 162 nM; in assay [14] it was 34.9 nM; in assay [15] it was 82.4 nM; in [16], 70.9 nM; in assay [17], 46.3 nM; in assay [18] it was 75.2 nM. The Ki is 114 nM in assay [19]; 33.8 nM in assay [20]; 67 nM in assay [21]; 119 nM in [22]; 503 nM in assay [23].
For `CCOC(=O)c1ncn2c1CN(C)C(=O)c1cc(F)ccc1-2` [FLUMAZENIL], the result in the assay on HEK-293T [24], in the assay on HEK-293T [25] and in the assay on HEK-293T [26] was inactive.

For the origin of these results see ChEMBL document CHEMBL1152298 (J Med Chem, 2008).
